Measurements published in ChEMBL document CHEMBL4706580, “4-Amino-1,2,4-triazole-3-thione-derived Schiff bases as metallo-β-lactamase inhibitors” (Eur J Med Chem, 2020).
Activity calls are given as the source filed them. No cut-off for these calls is given here.

Experiments:
[1] = Inhibition of beta-lactamase VIM-2 (unknown origin) expressed in Escherichia coli LZ2310 assessed as potentiation of cefoxitin antibacterial activity by measuring cefoxitin induced diameter of inhibition zone at 80 uM incubated for 18 hrs by disk diffusion method (reference value: 14 mm)
Procedure, shortened: (§1)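 Efflux-deficient E. coli LZ2310 (NorE, MdfA, AcrA knocked out) carrying pLB-II with the cloned MBL gene. Mueller-Hinton, CLSI disk diffusion; antibiotic disks (30 µg cefoxitin for VIM-2, 10 µg ampicillin for VIM-4, 30 µg ceftazidime for NDM-1/IMP-1) loaded with inhibitor in DMSO (≤15 µL). Zone diameter after 18 h, 35 ± 1 °C; DMSO and 220 µg EDTA controls. Triplicate.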

[2] = Inhibition of beta-lactamase IMP-1 (unknown origin) expressed in Escherichia coli BL21(DE3) using imipenem as substrate by measuring substrate hydrolysis at 200 uM by spectrophotometric analysis
Procedure, shortened: (§2)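 Purified enzyme (overproduced in E. coli BL21(DE3), pET-9a; ion-exchange and gel filtration), 1-70 nM final. Reporter substrate 150 μM imipenem, read at 300 nm, 30 °C, 50 mM HEPES pH 7.5. Single-point screen at 100 or 200 μM; Ki from v0/vi vs [I] (0.5–1,000 μM final) assuming competitive inhibition, or Dixon plot. Triplicate.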

[3] = Inhibition of beta-lactamase IMP-1 (unknown origin) expressed in Escherichia coli BL21(DE3) using imipenem as substrate by measuring substrate hydrolysis at 100 uM by spectrophotometric analysis; procedure, shortened: as §2
[4] = Inhibition of beta-lactamase NDM-1 (unknown origin) expressed in Escherichia coli LZ2310 assessed as potentiation of ceftazidime antibacterial activity by measuring ceftazidime induced diameter of inhibition zone at 80 uM incubated for 18 hrs by disk diffusion method (reference value: 15 mm); procedure, shortened: as §1
[5] = Inhibition of beta-lactamase NDM1 (unknown origin) expressed in Escherichia coli BL21(DE3) using cefotaxime/nitrocefin as substrate by measuring substrate hydrolysis by spectrophotometric analysis
Procedure, shortened: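 His-tagged enzyme from E. coli BL21(DE3) pET-15b, affinity-purified, 1-70 nM final. Reporter substrate 120 μM cefotaxime (260 nm) or 100 μM nitrocefin (482 nm), 30 °C, 50 mM HEPES pH 7.5. Inhibitor 0.5–1,000 μM final; competitive Ki from v0/vi vs [I] slope or Dixon plot. Triplicate.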

[6] = Inhibition of beta-lactamase VIM2 (unknown origin) expressed in Escherichia coli BL21(DE3) using imipenem as substrate by measuring substrate hydrolysis at 100 uM by spectrophotometric analysis; procedure, shortened: as §2
[7] = Inhibition of beta-lactamase VIM4 (unknown origin) expressed in Escherichia coli BL21(DE3) using imipenem as substrate by measuring substrate hydrolysis by spectrophotometric analysis; procedure, shortened: as §2
[8] = Inhibition of beta-lactamase L1 (unknown origin) expressed in Escherichia coli BL21(DE3) using nitrocefin as substrate by measuring substrate hydrolysis at 100 uM preincubated for 30 mins by spectrophotometric analysis
Procedure, shortened: (§3)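 Enzyme 0.2–0.8 nM in 25 mM HEPES pH 7.5 with 50 μM ZnCl2 final, pre-incubated 30 min at 21 °C with inhibitor (100 μM screen). Nitrocefin 100 μM final, read at 482 nm, 30 °C. Residual activity vs three uninhibited samples; Ki (1–100 μM inhibitor) from Hanes linearization, competitive model. Triplicate.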

Escherichia coli [9] = test: Synergistic antibacterial activity against NDM-1 producing Escherichia coli assessed as MIC of imipenem at 32 ug/ml by broth microdilution method; assay type: functional; settings: dose 32 µg/ml
Escherichia coli [10] = test: Synergistic antibacterial activity against NDM-1 producing Escherichia coli assessed as MIC of meropenem at 32 ug/ml by broth microdilution method; assay type: functional; settings: dose 32 µg/ml
Escherichia coli [11] = test: Synergistic antibacterial activity against NDM-1 producing Escherichia coli assessed as MIC of ceftazidime at 32 ug/ml by broth microdilution method; assay type: functional; settings: dose 32 µg/ml
Escherichia coli [12] = test: Synergistic antibacterial activity against NDM-1 producing Escherichia coli assessed ass MIC of ceftazidime/avibactam at 32 ug/ml by broth microdilution method; assay type: functional; settings: dose 32 µg/ml
Procedure, shortened: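 MIC of ceftazidime-avibactam (avibactam fixed at 4 µg/mL) by CLSI broth microdilution in Mueller-Hinton broth. Used the NDM-1-producing multidrug-resistant E. coli clinical isolate SI-001M at 5 × 10⁴ CFU/well, with and without inhibitor at a fixed 32 µg/ml. No colistin added. Triplicate determinations.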

Escherichia coli [13] = test: Antibacterial activity against NDM-1 producing Escherichia coli in presence of colistin by broth microdilution method.; assay type: functional
HeLa [14] = test: Cytotoxicity in human HeLa cells assessed as cell lysis upto 250 uM incubated for 72 hrs by membrane integrity assay; assay type: cell-based
HUVEC = test: Cytotoxicity in human HUVEC cells assessed as reduction in cell viability upto 100 uM incubated for 72 hrs by MTT assay; assay type: cell-based
[15] = Inhibition of beta-lactamase L1 (unknown origin) expressed in Escherichia coli BL21(DE3) using nitrocefin as substrate by measuring substrate hydrolysis at 200 uM preincubated for 30 mins by spectrophotometric analysis
[16] = Inhibition of beta-lactamase VIM2 (unknown origin) expressed in Escherichia coli BL21(DE3) using imipenem as substrate by measuring substrate hydrolysis at 200 uM by spectrophotometric analysis; procedure, shortened: as §2
Escherichia coli [17] = test: Synergistic antibacterial activity against NDM-1 producing Escherichia coli assessed as MIC of imipenem at 32 ug/ml in presence of colistin by broth microdilution method; assay type: functional; settings: dose 32 µg/ml
Escherichia coli [18] = test: Synergistic antibacterial activity against NDM-1 producing Escherichia coli assessed as MIC of meropenem at 32 ug/ml in presence of colistin by broth microdilution method; assay type: functional; settings: dose 32 µg/ml
Procedure, shortened: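 Broth microdilution per CLSI in Mueller-Hinton broth against a multidrug-resistant NDM-1-producing E. coli clinical isolate (SI-001M), inoculum 5 × 10⁴ CFU/well. […] Run in triplicate.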

Escherichia coli [19] = test: Synergistic antibacterial activity against NDM-1 producing Escherichia coli assessed as MIC of ceftazidime at 32 ug/ml in presence of colistin by broth microdilution method; assay type: functional; settings: dose 32 µg/ml
Escherichia coli [20] = test: Synergistic antibacterial activity against NDM-1 producing Escherichia coli assessed ass MIC of ceftazidime/avibactam at 32 ug/ml in presence of colistin by broth microdilution method; assay type: functional; settings: dose 32 µg/ml
HeLa [21] = test: Cytotoxicity in human HeLa cells assessed as reduction in cell viability upto 250 uM incubated for 72 hrs by MTT assay; assay type: cell-based
[22] = Inhibition of beta-lactamase VIM-2 (unknown origin) expressed in Escherichia coli LZ2310 assessed as potentiation of cefoxitin antibacterial activity by measuring cefoxitin induced diameter of inhibition zone at 240 uM incubated for 18 hrs by disk diffusion method (reference value: 14 mm); procedure, shortened: as §1
[23] = Inhibition of beta-lactamase CphA (unknown origin) expressed in Escherichia coli BL21(DE3) using imipenem as substrate by measuring substrate hydrolysis by spectrophotometric analysis
Procedure, shortened: (§4)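 Enzyme 0.2–0.8 nM in 15 mM cacodylate pH 6.5, no added zinc, pre-incubated 30 min at 21 °C with inhibitor (100 μM screen). Imipenem substrate added from 10 mM stock; hydrolysis at 300 nm, 30 °C. Residual activity vs three uninhibited samples; Ki (1–100 μM inhibitor) by Hanes linearization, competitive model. Triplicate.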

[24] = Inhibition of beta-lactamase IMP-1 (unknown origin) expressed in Escherichia coli BL21(DE3) using imipenem as substrate by measuring substrate hydrolysis by spectrophotometric analysis; procedure, shortened: as §2
[25] = Inhibition of beta-lactamase VIM-2 (unknown origin) expressed in Escherichia coli XL-1 assessed as potentiation of cefoxitin antibacterial activity by measuring cefoxitin induced diameter of inhibition zone at 240 uM incubated for 18 hrs by disk diffusion method (reference value: 8 mm)
Procedure, shortened: (§5)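 Wild-type efflux E. coli XL-1 Blue transformed with pLB-II-VIM-2. Mueller-Hinton disk diffusion per CLSI, 30 µg cefoxitin disks loaded with inhibitor dissolved in DMSO (≤15 µL). Growth-inhibition zone measured after 18 h at 35 ± 1 °C; DMSO negative and 220 µg EDTA positive controls. Triplicate.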

[26] = Inhibition of beta-lactamase VIM2 (unknown origin) expressed in Escherichia coli BL21(DE3) using imipenem as substrate by measuring substrate hydrolysis by spectrophotometric analysis; procedure, shortened: as §2
[27] = Inhibition of beta-lactamase L1 (unknown origin) expressed in Escherichia coli BL21(DE3) using nitrocefin as substrate by measuring substrate hydrolysis preincubated for 30 mins by spectrophotometric analysis; procedure, shortened: as §3
[28] = biological target: Hydroxyacylglutathione hydrolase (Homo sapiens); test: Inhibition of human Glyoxalase II expressed in Escherichia coli BL21 (DE3)
[29] = Inhibition of beta-lactamase CphA (unknown origin) expressed in Escherichia coli BL21(DE3) using imipenem as substrate by measuring substrate hydrolysis at 100 uM by spectrophotometric analysis; procedure, shortened: as §4
[30] = Inhibition of beta-lactamase VIM-2 (unknown origin) expressed in Escherichia coli XL-1 assessed as potentiation of cefoxitin antibacterial activity by measuring cefoxitin induced diameter of inhibition zone at 80 uM incubated for 18 hrs by disk diffusion method (reference value: 8 mm); procedure, shortened: as §5
[31] = Inhibition of beta-lactamase NDM1 (unknown origin) expressed in Escherichia coli BL21(DE3) using cefotaxime/nitrocefin as substrate by measuring substrate hydrolysis at 50 uM by spectrophotometric analysis
[32] = Inhibition of beta-lactamase VIM4 (unknown origin) expressed in Escherichia coli BL21(DE3) using imipenem as substrate by measuring substrate hydrolysis at 100 uM by spectrophotometric analysis; procedure, shortened: as §2

Oc1ccc(/C=N/n2c(-c3ccc(-c4ccccc4)cc3)n[nH]c2=S)c(O)c1
inhibition zone (IZ) [1]: 14 mm | inhibition [2]: inactive | inhibition [3]: inactive | inhibition zone (IZ) [4]: 15 mm | Ki [5]: 1.8 µM | inhibition [6]: inactive | Ki [7]: 2 µM | inhibition [8]: inactive | MIC (Escherichia coli [9]): 8 µg/mL | MIC (Escherichia coli [10]): 16 µg/mL | MIC (Escherichia coli [11]): > 256 µg/mL | MIC (Escherichia coli [12]): > 256 µg/mL | MIC (Escherichia coli [13]): > 256 µg/mL | Activity (HeLa [14]): Non-Toxic | Activity (HUVEC): Non-Toxic | inhibition [15]: inactive | inhibition [16]: inactive | MIC (Escherichia coli [17]): 4 µg/mL | MIC (Escherichia coli [18]): 8 µg/mL | MIC (Escherichia coli [19]): > 256 µg/mL | MIC (Escherichia coli [20]): 4 µg/mL | Activity (HeLa [21]): Non-Toxic

Cc1ccccc1-c1n[nH]c(=S)n1/N=C/c1ccccc1C(=O)O
inhibition zone (IZ) [22]: 20 mm | Ki [23]: 120 µM | Ki [24]: 58 µM | inhibition zone (IZ) [25]: 9 mm | Ki [5]: 110 µM | Ki [26]: 3 µM | Ki [7]: 1.6 µM | Ki [27]: 40 µM | Activity (HeLa [14]): Non-Toxic | Activity (HUVEC): Non-Toxic | IC50 [28]: 25.8 µM

Cc1ccccc1-c1n[nH]c(=S)n1/N=C/c1cccc(O)c1O
inhibition zone (IZ) [1]: 18 mm | inhibition [29]: 68% | inhibition [3]: 63% | inhibition zone (IZ) [30]: 15 mm | inhibition [31]: 39% | Ki [26]: 5.2 µM | inhibition [32]: 65% | inhibition [8]: 55%
